Measured values as given in ChEMBL document CHEMBL4689842, “EUbOPEN Chemogenomics Library wave 1” (2021).

Tested on: HEK-293T
Assay: Multiplex assay against HEK293T;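 for Population Tubulin-Different-Phenotype (%): share of the cells with healthy nuclei that show this phenotype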
Assay type: toxicity, cell-based
Conditions: human
In short: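 Tubulin, mitochondrial-mass and membrane-permeability phenotypes are per cents of healthy-nucleus cells. Cells were gated by CellPathfinder machine learning into Hoechst high-intensity objects or normal cells, normal cells into healthy, pyknosed or fragmented nuclei, and pyknosed cells into mitotic or apoptotic. Before that, live cells stained at seeding with Hoechst33342, BioTracker Green Microtubule Cytoskeleton Dye, MitoTracker Red and Annexin V Alexa Fluor 680 were imaged on a CQ1 microscope at 37°C and 5% CO2 after compound addition.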

[1] = 12 h, 1 µM, compound concentration 1 uM, replicate 1
[2] = 12 h, 1 µM, compound concentration 1 uM, replicate 2
[3] = 12 h, 10 µM, compound concentration 10 uM, replicate 1
[4] = 12 h, 10 µM, compound concentration 10 uM, replicate 2
[5] = 24 h, 1 µM, compound concentration 1 uM, replicate 1
[6] = 24 h, 1 µM, compound concentration 1 uM, replicate 2
[7] = 24 h, 10 µM, compound concentration 10 uM, replicate 1
[8] = 24 h, 10 µM, compound concentration 10 uM, replicate 2

`CCCS(=O)(=O)Nc1ccc(F)c(C(=O)c2c[nH]c3ncc(Cl)cc23)c1F` [PLX-4720] was tested, and the “Population Apoptotic (%)” value [1] was 13%, the “Population Fragmented Nuclei (%)” value [1] was 16% and the “Population Healthy Nuclei (%)” value [1] was 62%. The “Population Hoechst High Intensity Objects (%)” value [1] was 11%, the “Population Membrane Permeable-Phenotype (%)” value [1] was 6% and the “Population Mitochondria Different-Phenotype (%)” value [1] was 4%. The “Population Mitotic Cells (%)” value [1] was 86%, the “Population Normal (%)” value [1] was 88% and the “Population Pyknosed Nuclei (%)” value [1] was 20%. The “Population Tubulin-Different-Phenotype (%)” value [1] was 8%, the “Total Cell Count” value [1] was 675 and the “Population Apoptotic (%)” value [2] was 6%. For the same compound, the “Population Fragmented Nuclei (%)” value [2] was 7%, the “Population Healthy Nuclei (%)” value [2] was 87% and the “Population Hoechst High Intensity Objects (%)” value [2] was 2%. The “Population Membrane Permeable-Phenotype (%)” value [2] was 2%, the “Population Mitochondria Different-Phenotype (%)” value [2] was 10% and the “Population Mitotic Cells (%)” value [2] was 93%. The “Population Normal (%)” value [2] was 97%, the “Population Pyknosed Nuclei (%)” value [2] was 5% and the “Population Tubulin-Different-Phenotype (%)” value [2] was 14%. For the same compound, the “Total Cell Count” value [2] was 1750, the “Population Apoptotic (%)” value [3] was 21% and the “Population Fragmented Nuclei (%)” value [3] was 13%. The “Population Healthy Nuclei (%)” value [3] was 73%, the “Population Hoechst High Intensity Objects (%)” value [3] was 13% and the “Population Membrane Permeable-Phenotype (%)” value [3] was 3%. The “Population Mitochondria Different-Phenotype (%)” value [3] was 2%, the “Population Mitotic Cells (%)” value [3] was 78% and the “Population Normal (%)” value [3] was 86%. The “Population Pyknosed Nuclei (%)” value [3] was 12%, the “Population Tubulin-Different-Phenotype (%)” value [3] was 1% and the “Total Cell Count” value [3] was 751. The “Population Apoptotic (%)” value [4] was 11%, the “Population Fragmented Nuclei (%)” value [4] was 9% and the “Population Healthy Nuclei (%)” value [4] was 86%. The “Population Hoechst High Intensity Objects (%)” value [4] was 2%, the “Population Membrane Permeable-Phenotype (%)” value [4] was 0% and the “Population Mitochondria Different-Phenotype (%)” value [4] was 5%. The “Population Mitotic Cells (%)” value [4] was 88%, the “Population Normal (%)” value [4] was 97% and the “Population Pyknosed Nuclei (%)” value [4] was 4%. For the same compound, the “Population Tubulin-Different-Phenotype (%)” value [4] was 2%, the “Total Cell Count” value [4] was 1952 and the “Population Apoptotic (%)” value [5] was 28%. The “Population Fragmented Nuclei (%)” value [5] was 13%, the “Population Healthy Nuclei (%)” value [5] was 78% and the “Population Hoechst High Intensity Objects (%)” value [5] was 7%. The “Population Membrane Permeable-Phenotype (%)” value [5] was 7%, the “Population Mitotic Cells (%)” value [5] was 71% and the “Population Normal (%)” value [5] was 92%. For the same compound, the “Population Pyknosed Nuclei (%)” value [5] was 7%, the “Population Tubulin-Different-Phenotype (%)” value [5] was 9% and the “Total Cell Count” value [5] was 803. The “Population Apoptotic (%)” value [6] was 3%, the “Population Fragmented Nuclei (%)” value [6] was 20% and the “Population Healthy Nuclei (%)” value [6] was 77%. The “Population Hoechst High Intensity Objects (%)” value [6] was 5%, the “Population Membrane Permeable-Phenotype (%)” value [6] was 8% and the “Population Mitochondria Different-Phenotype (%)” value [6] was 3%. The “Population Mitotic Cells (%)” value [6] was 96%, the “Population Normal (%)” value [6] was 94% and the “Population Pyknosed Nuclei (%)” value [6] was 2%. For the same compound, the “Population Tubulin-Different-Phenotype (%)” value [6] was 24%, the “Total Cell Count” value [6] was 2555 and the “Population Apoptotic (%)” value [7] was 15%. The “Population Fragmented Nuclei (%)” value [7] was 14%, the “Population Healthy Nuclei (%)” value [7] was 78% and the “Population Hoechst High Intensity Objects (%)” value [7] was 6%. The “Population Membrane Permeable-Phenotype (%)” value [7] was 5%, the “Population Mitochondria Different-Phenotype (%)” value [7] was 2% and the “Population Mitotic Cells (%)” value [7] was 84%. For the same compound, the “Population Normal (%)” value [7] was 93%, the “Population Pyknosed Nuclei (%)” value [7] was 6% and the “Population Tubulin-Different-Phenotype (%)” value [7] was 3%. The “Total Cell Count” value [7] was 975, the “Population Apoptotic (%)” value [8] was 3% and the “Population Fragmented Nuclei (%)” value [8] was 29%. The “Population Healthy Nuclei (%)” value [8] was 68%, the “Population Hoechst High Intensity Objects (%)” value [8] was 3% and the “Population Membrane Permeable-Phenotype (%)” value [8] was 3%. For the same compound, the “Population Mitochondria Different-Phenotype (%)” value [8] was 1%, the “Population Mitotic Cells (%)” value [8] was 96% and the “Population Normal (%)” value [8] was 96%. For the same compound, the “Population Pyknosed Nuclei (%)” value [8] was 1%, the “Population Tubulin-Different-Phenotype (%)” value [8] was 4% and the “Total Cell Count” value [8] was 3379.
